Results taken from ChEMBL document CHEMBL1150355, “Design and evaluation of a novel series of 2,3-oxidosqualene cyclase inhibitors with low systemic exposure, relationship between pharmacokinetic properties and ocular toxicity” (Bioorg Med Chem, 2008).
Active and inactive are the calls of the source. No cut-off for these calls is given here.

Experiments:
Lanosterol synthase = molecular target: T1, Lanosterol synthase (Homo sapiens, UniProt P48449); experiment: Inhibition of 2,3-oxidosqualene-lanosterol cyclase
T1 sequence (P48449 whole entry): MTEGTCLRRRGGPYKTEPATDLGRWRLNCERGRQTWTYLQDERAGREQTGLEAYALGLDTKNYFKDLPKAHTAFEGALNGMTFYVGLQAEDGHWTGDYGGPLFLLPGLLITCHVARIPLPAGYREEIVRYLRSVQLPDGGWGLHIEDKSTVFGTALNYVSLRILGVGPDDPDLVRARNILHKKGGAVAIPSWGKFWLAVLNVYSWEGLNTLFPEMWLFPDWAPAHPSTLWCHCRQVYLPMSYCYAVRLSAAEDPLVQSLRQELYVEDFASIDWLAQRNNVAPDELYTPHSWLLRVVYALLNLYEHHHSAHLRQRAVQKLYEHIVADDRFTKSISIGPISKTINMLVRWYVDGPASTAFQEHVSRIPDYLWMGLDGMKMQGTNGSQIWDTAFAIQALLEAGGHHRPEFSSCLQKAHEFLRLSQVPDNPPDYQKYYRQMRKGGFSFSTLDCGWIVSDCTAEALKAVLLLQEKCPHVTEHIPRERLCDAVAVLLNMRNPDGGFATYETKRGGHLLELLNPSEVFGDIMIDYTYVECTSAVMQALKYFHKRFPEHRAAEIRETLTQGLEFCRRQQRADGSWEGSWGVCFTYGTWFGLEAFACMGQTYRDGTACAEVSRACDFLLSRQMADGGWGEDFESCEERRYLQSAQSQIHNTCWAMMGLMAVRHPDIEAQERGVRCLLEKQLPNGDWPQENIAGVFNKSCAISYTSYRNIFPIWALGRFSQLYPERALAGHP
In short: (§1)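 HepG2 cells were incubated 24 h with compound in BME with 10% fetal calf serum, then labelled with [14C]mevalonate (7.4 kBq). Lipids were extracted with heptane/isopropanol and separated by TLC. [14C]cholesterol, MES and DES were identified against standards and quantified by phosphorimaging, scoring cholesterol synthesis inhibition together with MES/DES formation.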

[1] = molecular target: T2, Lanosterol synthase (Homo sapiens) (UniProt P48449); experiment: Inhibition of 2,3-oxidosqualene-lanosterol cyclase at 200 nM; in short: as §1
T2 sequence (whole entry): T1 sequence (P48449 whole entry)

Rattus norvegicus [2] = experiment: Inhibition of neosynthetized cholesterol synthesis in OFA rat liver at 2 mg/kg, po after 3 hrs; assay type: functional
In short: (§2)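 Male OFA rats dosed orally at 2 mg/kg. Sterol synthesis was labelled by ip [14C]mevalonate (370 kBq) for the final hour, giving 3 h or 8 h total exposure. Lens and liver lipids were extracted with isopropanol, separated by TLC, and cholesterol and MES radioactivity quantified by phosphorimaging. Cholesterol inhibition is relative to vehicle-treated rats, and MES as % of BIBB 515-treated rats (100%).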

[3] = Metabolic stability in rat liver microsomes assessed as intrinsic clearance […]; assay type: ADME, Microsome
Rattus norvegicus [4] = experiment: Induction of neosynthetized 2,3 mono-epoxysqualene synthesis in OFA rat liver at 2 mg/kg, po after 3 hrs relative to BIBB 515; assay type: functional; in short: as §2
Rattus norvegicus [5] = experiment: Inhibition of neosynthetized cholesterol synthesis in OFA rat lens at 2 mg/kg, po after 3 hrs; assay type: functional; conditions: Lens of camera-type eye; in short: as §2
Rattus norvegicus [6] = experiment: Ocular toxicity in Sprague-Dawley rat assessed as opacification of anterior lens at 30 mg/kg, po administered once daily for 21 days; assay type: organism-based, Lens of camera-type eye; design: dose 30 mg/kg, route oral; conditions: in vivo, 504 h
In short: (§3)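 Sprague–Dawley rats (male and female, n = 3) were dosed orally once daily for 21 days. Anterior lens opacification was scored from 0 to 6 (4 marked, 5 very marked, 6 severe), with histological examination of the eye.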

Rattus norvegicus [7] = experiment: Induction of neosynthetized 2,3 mono-epoxysqualene synthesis in OFA rat lens at 2 mg/kg, po after 3 hrs relative to BIBB 515; assay type: functional, Lens of camera-type eye; in short: as §2
Rattus norvegicus [8] = experiment: Induction of neosynthetized 2,3 mono-epoxysqualene synthesis in OFA rat lens at 2 mg/kg, po after 8 hrs relative to BIBB 515; assay type: functional, Lens of camera-type eye; in short: as §2
Rattus norvegicus [9] = experiment: Inhibition of 2,3-oxidosqualene-lanosterol cyclase in male Sprague-Dawley rat assessed as 2,3 mono-epoxysqualene appearance in liver at 10 mg/kg, po administered once daily for 21 days; assay type: functional, organism-based; design: dose 10 mg/kg
In short: (§4)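 Sprague–Dawley rats (3 per sex) were dosed orally once daily for 21 days. On day 21, 3 h after the last dose, rats were sacrificed and hepatic lipids extracted and separated by TLC. MES was visualised with 5% phosphomolybdic acid in isopropanol, and MES mass quantified by densitometry.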

[10] = Biodistribution in OFA rat eyes at 1 mg/kg, iv after 2 hrs; assay type: ADME, organism-based; design: dose 1 mg/kg, route intravenous; conditions: eye, read-out: Drug uptake
In short: (§5)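 OFA rats (n = 10) dosed 1 mg/kg by iv bolus via penis vein in 10% DMA/90% PEG200. Plasma and tissue homogenates in borate buffer 0.1 M pH 11.5 were extracted with ethyl ether and analysed by LC. Plasma AUC was computed over 0–6 h.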

Rattus norvegicus [11] = experiment: Inhibition of 2,3-oxidosqualene-lanosterol cyclase in female Sprague-Dawley rat assessed as 2,3 mono-epoxysqualene appearance in liver at 2 mg/kg, po administered once daily for 21 days; assay type: functional, organism-based; design: dose 2 mg/kg; in short: as §4
Rattus norvegicus [12] = experiment: Inhibition of 2,3-oxidosqualene-lanosterol cyclase in male Sprague-Dawley rat assessed as 2,3 mono-epoxysqualene appearance in liver at 2 mg/kg, po administered once daily for 21 days; assay type: functional, organism-based; design: dose 2 mg/kg; in short: as §4
Rattus norvegicus [13] = experiment: Inhibition of neosynthetized cholesterol synthesis in OFA rat lens at 2 mg/kg, po after 8 hrs; assay type: functional; conditions: Lens of camera-type eye; in short: as §2
Rattus norvegicus [14] = experiment: Inhibition of 2,3-oxidosqualene-lanosterol cyclase in male Sprague-Dawley rat assessed as 2,3 mono-epoxysqualene appearance in liver at 30 mg/kg, po administered once daily for 21 days; assay type: functional, organism-based; design: dose 30 mg/kg; in short: as §4
Rattus norvegicus [15] = experiment: Inhibition of neosynthetized cholesterol synthesis in OFA rat liver at 2 mg/kg, po after 8 hrs; assay type: functional; in short: as §2
Rattus norvegicus [16] = experiment: Inhibition of 2,3-oxidosqualene-lanosterol cyclase in female Sprague-Dawley rat assessed as 2,3 mono-epoxysqualene appearance in liver at 10 mg/kg, po administered once daily for 21 days; assay type: functional, organism-based; design: dose 10 mg/kg; in short: as §4
Rattus norvegicus [17] = experiment: Induction of neosynthetized 2,3 mono-epoxysqualene synthesis in OFA rat liver at 2 mg/kg, po after 8 hrs relative to BIBB 515; assay type: functional; in short: as §2
[18] = Biodistribution in OFA rat liver at 1 mg/kg, iv after 2 hrs; assay type: ADME, organism-based; design: dose 1 mg/kg, route intravenous; conditions: read-out: Drug uptake; in short: as §5
Rattus norvegicus [19] = experiment: Inhibition of 2,3-oxidosqualene-lanosterol cyclase in female Sprague-Dawley rat assessed as 2,3 mono-epoxysqualene appearance in liver at 30 mg/kg, po administered once daily for 21 days; assay type: functional, organism-based; design: dose 30 mg/kg; in short: as §4
Rattus norvegicus [20] = experiment: Ocular toxicity in Sprague-Dawley rat assessed as opacification of anterior lens at 2 mg/kg, po administered once daily for 21 days; assay type: organism-based, Lens of camera-type eye; design: dose 2 mg/kg, route oral; conditions: in vivo, 504 h; in short: as §3
[21] = AUC (0 to 6 hrs) in OFA rat at 1 mg/kg, iv; assay type: ADME, organism-based; design: time < 6 hr, dose 1 mg/kg, route intravenous; conditions: plasma; in short: as §5
[22] = Biodistribution in OFA rat eyes at 1 mg/kg, iv after 6 hrs; assay type: ADME, organism-based; design: dose 1 mg/kg, route intravenous; conditions: eye, read-out: Drug uptake; in short: as §5
[23] = Biodistribution in OFA rat liver at 1 mg/kg, iv after 6 hrs; assay type: ADME, organism-based; design: dose 1 mg/kg, route intravenous; conditions: read-out: Drug uptake; in short: as §5

`N#Cc1ccc(S(=O)(=O)NCCc2ccc(C(O)c3cccnc3)cc2)cc1` (racemic) showed an EC50 (Lanosterol synthase) of 100 nM.

`CN(C)Cc1ccc(CN2CCN(C(=O)c3ccc(Cl)cc3)CC2)cc1` gave an IC50 (Lanosterol synthase) of 40 nM.

In the case of `Cc1nc(-c2ccc(CN3CCN(C(=O)c4ccc(Cl)cc4)CC3)cc2)no1`, the Activity [1] is reported as “inactive”.

`O=S(=O)(c1ccc(Cl)cc1)N1CCN(Cc2ccc(-c3ccncc3)cc2)CC1` showed an inhibition in vivo at 2 mg/kg (Rattus norvegicus [2]) of 66%, an IC50 (Lanosterol synthase) of 13 nM and a CLint scaled [3] of 1.3 mL/min/g. For the same compound, the Activity (Rattus norvegicus [4]) was 45%.

Compound `COc1ccc(C(=O)N2CCN(Cc3ccc(-c4ccncc4)cc3)CC2)cc1` has an IC50 (Lanosterol synthase) of 2510 nM.

`CN(C)Cc1ccc(CN2CCN(S(=O)(=O)c3ccc(Cl)cc3)CC2)cc1` gave an inhibition in vivo at 2 mg/kg (Rattus norvegicus [2]) of 74%, an IC50 (Lanosterol synthase) of 32 nM and a CLint scaled [3] of 2.5 mL/min/g. The Activity (Rattus norvegicus [4]) was 55%.

In the case of `O=C(c1ccc(Cl)cc1)N1CCN(Cc2ccc(-n3ccnc3)cc2)CC1`, the inhibition in vivo at 2 mg/kg (Rattus norvegicus [5]) is reported as 76%, the Activity (Rattus norvegicus [6]) is reported as “Toxic” and the inhibition in vivo at 2 mg/kg (Rattus norvegicus [2]) is reported as 85%. For the same compound, the Activity (Rattus norvegicus [7]) was 104%, the Activity (Rattus norvegicus [8]) was 51% and the Activity (Rattus norvegicus [9]) was “Toxic”. For the same compound, the concentration at 2 h [10] was 65 ng/g, the Activity (Rattus norvegicus [11]) was “Toxic” and the Activity (Rattus norvegicus [12]) was “Non-toxic”. The inhibition in vivo at 2 mg/kg (Rattus norvegicus [13]) was 0%, the Activity (Rattus norvegicus [14]) was “Toxic” and the inhibition in vivo at 2 mg/kg (Rattus norvegicus [15]) was 20%. For the same compound, the Activity (Rattus norvegicus [16]) was “Toxic”, the Activity (Rattus norvegicus [17]) was 85% and the IC50 (Lanosterol synthase) was 32 nM. For the same compound, the concentration at 2 h [18] was 2010 ng/g, the Activity (Rattus norvegicus [19]) was “Toxic” and the CLint scaled [3] was 0.2 mL/min/g. For the same compound, the Activity (Rattus norvegicus [20]) was “Non-toxic”, the AUC(0-t) at 6 h [21] was 534 ng·h/mL and the concentration at 6 h [22] was < 10 ng/g. It also gave a concentration at 6 h [23] of 660 ng/g and an Activity (Rattus norvegicus [4]) of 156%.

`O=S(=O)(NCCc1ccc(-c2ccc(CN3CCCC3)cc2)cc1)c1ccc(Cl)cc1` gave an IC50 (Lanosterol synthase) of 63 nM.

In the case of `Cn1cc(-c2ccc(CN3CCN(C(=O)c4ccc(Cl)cc4)CC3)cc2)cn1`, the Activity [1] is reported as “inactive”.

In the case of `CN1CCN(c2ccc(CN3CCN(S(=O)(=O)c4ccc(Cl)cc4)CC3)cc2)CC1`, the inhibition in vivo at 2 mg/kg (Rattus norvegicus [5]) is reported as 67%, the Activity (Rattus norvegicus [6]) is reported as “Toxic” and the inhibition in vivo at 2 mg/kg (Rattus norvegicus [2]) is reported as 75%. For the same compound, the Activity (Rattus norvegicus [7]) was 162%, the Activity (Rattus norvegicus [8]) was 29% and the Activity (Rattus norvegicus [9]) was “Toxic”. For the same compound, the concentration at 2 h [10] was 278 ng/g, the Activity (Rattus norvegicus [11]) was “Toxic” and the Activity (Rattus norvegicus [12]) was “Toxic”. For the same compound, the inhibition in vivo at 2 mg/kg (Rattus norvegicus [13]) was 67%, the Activity (Rattus norvegicus [14]) was “Toxic” and the inhibition in vivo at 2 mg/kg (Rattus norvegicus [15]) was 62%. The Activity (Rattus norvegicus [16]) was “Toxic”, the Activity (Rattus norvegicus [17]) was 232% and the IC50 (Lanosterol synthase) was 6 nM. For the same compound, the concentration at 2 h [18] was 6600 ng/g, the Activity (Rattus norvegicus [19]) was “Toxic” and the CLint scaled [3] was 5.4 mL/min/g. It also gave an AUC(0-t) at 6 h [21] of 97 ng·h/mL, a concentration at 6 h [22] of 123 ng/g and a concentration at 6 h [23] of 3270 ng/g. For the same compound, the Activity (Rattus norvegicus [4]) was 111%.
